Bioassay records (PubChem BioAssay)
Only a selection was taken, and hits are over-represented in it overall.
IDH1 mut inh: IDH1 R132H (human) inhibition; AID 624101; IDH1 R132H reductase, diaphorase/resazurin fluorescence, 60 min; inhibition, % at 10 µM; actives 0.18% (n = 70,000); O75874; in the data active = inhibition above about 34%; inconclusive = no clear call, values can overlap the other calls; inactive = below about 11%
T cruzi growth-1: T. cruzi proliferation inhibition; T. cruzi beta-gal in NIH3T3, GalScreen luminescence, 90 h; inhibition, % at 8.34 µM; actives 5.9% (n = 77,000); AID 624255;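 active = mean inhibition above about 93%, with at least 55% of replicates each passing it, limit read from the data, passing the limit was not always enough; inconclusive = only one of those two conditions holds; inactive = neither condition holds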
GASC1 inh: KDM4C (human) demethylase inhibition; AID 720574; inhibition, % at 12.5 µM; actives 0.15% (n = 96,000); Q9H3R0; GST-KDM4C 2-372, H3K9me3 peptide, LANCE TR-FRET;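 active = mean replicate inhibition above about 25%, with at least 55% of replicates also reaching it, limit read from the data, passing the limit was not always enough; inconclusive = only one of those two conditions met; inactive = neither condition met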
Target sequence (Q9H3R0 2-372 limits assumed): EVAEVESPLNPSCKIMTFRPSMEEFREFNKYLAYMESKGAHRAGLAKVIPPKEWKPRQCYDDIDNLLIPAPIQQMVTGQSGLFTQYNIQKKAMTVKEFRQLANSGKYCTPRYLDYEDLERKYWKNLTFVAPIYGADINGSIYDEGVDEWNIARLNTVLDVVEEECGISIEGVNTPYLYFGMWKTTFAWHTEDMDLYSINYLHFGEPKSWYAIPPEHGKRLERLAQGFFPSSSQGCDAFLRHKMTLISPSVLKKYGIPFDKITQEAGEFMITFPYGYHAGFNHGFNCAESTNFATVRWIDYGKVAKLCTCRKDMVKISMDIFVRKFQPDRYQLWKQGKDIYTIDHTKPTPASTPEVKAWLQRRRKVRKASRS
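System: N-terminal GST-fused human GASC-1 (KDM4C) fragment, residues 2-372; amount: enzyme final amount 10 nM; incubation: reaction 30 min RT, detection step 1 h RT; medium: HEPES buffer, pH 7.5, plus ascorbate; technique: LANCE TR-FRET, Eu antibody, ULight-streptavidin, EDTA, ex 340 nm, em 618/671 nm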
T cruzi growth-2: inhibitors of T. cruzi proliferation. shares compounds with T cruzi growth-1. T. cruzi beta-gal in NIH3T3, GalScreen luminescence, 90 h. inhibition, % at 8.35 µM. actives 72% (n = 5,600);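 active = mean replicate inhibition above about 95% and at least 55% of replicates individually reaching it, limit read from the data; inconclusive = only one of the two criteria is met; inactive = neither criterion is met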
T cruzi growth-3: blocks T. cruzi growth in NIH3T3 host cells | inhibition, % at 2.09 µM | AID 651740 | shares compounds with T cruzi growth-1 | actives 21% (n = 5,600) | T. cruzi beta-gal in NIH3T3, GalScreen luminescence, 90 h;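 active = mean inhibition above about 95%, with at least 55% of replicates also reaching it, limit read from the data; inconclusive = meets just one of the two conditions; inactive = meets neither condition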
NIH3T3 tox: kills mouse NIH/3T3 fibroblasts | shares compounds with T cruzi growth-1 | NIH/3T3 viability, CellTiter-Glo ATP luminescence, 90 h | cytotoxicity (signal decrease), % at 8.35 µM | actives 14% (n = 5,600) | AID 651742;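 active = mean signal decrease across replicates above about 35% based on untreated-well scatter, with enough replicates individually passing, limit read from the data; inconclusive = no rule stated though some were filed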
3T3 cytotox 2: NIH/3T3 (mouse) viability loss | shares compounds with T cruzi growth-1 | NIH/3T3 viability, CellTiter-Glo ATP luminescence, 90 h | inhibition, % at 24.9 µM | actives 56% (n = 5,600) | AID 651744;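 active = mean loss of cell viability signal at or above a set limit, and enough replicates individually reaching it; inconclusive = meets only the mean limit or only the replicate share; inactive = meets neither condition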
Of the large screens only hits and unclear results are named; the others gave an inactive call (follow-up assays come after a bar, where shown).

Cc1ccc(S(=O)(=O)Nc2ccc3c(c2)CC(=O)N([C@H](C)CO)C[C@H](C)[C@@H](CN(C)Cc2ccc4c(c2)OCO4)O3)cc1	T cruzi growth-1 106 | T cruzi growth-2 104 | T cruzi growth-3 99 | NIH3T3 tox inactive | 3T3 cytotox 2 25
Cc1ccccc1-c1ccc([C@@H]2[C@H](CO)N3CCCCN(C(=O)CN4CCOCC4)C[C@@H]23)cc1	T cruzi growth-1 101 (no result: IDH1 mut inh) | T cruzi growth-2 inactive | T cruzi growth-3 inactive | NIH3T3 tox 36 | 3T3 cytotox 2 32
COCCCN=C1NS(=O)(=O)c2ccccc21	none (no result: T cruzi growth-1, GASC1 inh)
Cc1ccc(C2C(C(=O)c3cccs3)C(=O)C(=O)N2CCN(C)C)o1 (configuration not stated)	none (no result: T cruzi growth-1, GASC1 inh)
COC(=O)c1c(N)oc2c(-c3cccc(C(F)(F)F)c3)c3c(C(=O)OC)c(N)oc3cc12	none (no result: T cruzi growth-1, GASC1 inh)
C[C@H]1CN([C@@H](C)CO)S(=O)(=O)c2ccc(C#Cc3ccc(F)cc3)cc2O[C@@H]1CN(C)S(C)(=O)=O	T cruzi growth-1 122 | T cruzi growth-2 102 | T cruzi growth-3 inactive | NIH3T3 tox inconclusive | 3T3 cytotox 2 87
COc1ccc(S(=O)(=O)N(C)C[C@H]2Oc3ccc(NC(=O)Nc4ccc(C(F)(F)F)cc4)cc3C(=O)N([C@H](C)CO)C[C@H]2C)cc1	T cruzi growth-1 inconclusive | T cruzi growth-2 103 | T cruzi growth-3 inactive | NIH3T3 tox 42 | 3T3 cytotox 2 51
COC(=O)c1cccc(NC(=O)CN(c2cccc(F)c2)S(C)(=O)=O)c1C	none (no result: T cruzi growth-1, GASC1 inh)
C[C@@H]1CCCCO[C@H](CN(C)S(=O)(=O)c2ccc(Cl)cc2)[C@@H](C)CN([C@H](C)CO)C(=O)c2cc(NC(=O)Cc3ccccc3)ccc2O1	none
CO[C@H]1C[C@H](O[C@H]2[C@H](C)[C@@H](O[C@@H]3O[C@H](C)C[C@H](N(C)C)[C@@H]3OC(C)=O)[C@@H](C)C[C@]3(CO3)C(=O)[C@H](C)[C@@H](OC(C)=O)[C@@H](C)[C@@H](C)OC(=O)[C@@H]2C)O[C@@H](C)[C@@H]1OC(C)=O	none (no result: T cruzi growth-1, GASC1 inh)
O=C(CCn1c(=S)[nH]c2c(sc3ccccc32)c1=O)NC1CCCCC1	none (no result: T cruzi growth-1, GASC1 inh)
O=C(CSc1nc2ccccc2[nH]1)Nc1ccccc1-c1ccccc1	none (no result: T cruzi growth-1, GASC1 inh)
Cc1cc(C)c2c(CC(=O)N(CC#N)CC#N)coc2c1	none (no result: T cruzi growth-1, GASC1 inh)
O=C(NCC[C@@H]1CC[C@@H](NS(=O)(=O)c2cccc(Cl)c2)[C@@H](CO)O1)c1cnccn1	none
C[C@@H]1CN([C@H](C)CO)S(=O)(=O)c2ccc(-c3ccccc3F)cc2O[C@@H]1CN(C)Cc1cccnc1	none
O=C(C[C@@H]1CC[C@@H]2[C@H](COC[C@@H](O)CN2Cc2nccs2)O1)N1CCC(Cc2ccccc2)CC1	T cruzi growth-1 165 (no result: IDH1 mut inh) | T cruzi growth-2 inactive | T cruzi growth-3 inactive | NIH3T3 tox inactive | 3T3 cytotox 2 inactive
C[C@@H]1CN([C@@H](C)CO)C(=O)c2ccccc2-c2ccccc2CO[C@@H]1CN(C)C(=O)Nc1ccccc1	none (no result: IDH1 mut inh)
O=C(N/N=C/c1ccccc1C(=O)O)c1ccccn1	none (no result: T cruzi growth-1, GASC1 inh)
CC(C)C#Cc1ccc([C@H]2[C@@H](C#N)N(C(=O)c3ccccn3)[C@@H]2CO)cc1	T cruzi growth-1 inconclusive (no result: IDH1 mut inh) | T cruzi growth-2 104 | T cruzi growth-3 102 | NIH3T3 tox inactive | 3T3 cytotox 2 inactive
C[C@@H]1CN([C@H](C)CO)C(=O)c2cccc(NC(=O)Nc3ccc(C(F)(F)F)cc3)c2O[C@@H]1CN(C)Cc1ccc2c(c1)OCO2	none
COCCNC(=O)c1ccccc1-c1nc(-c2ccc(Cl)cc2)no1	none (no result: T cruzi growth-1, GASC1 inh)
O=C(c1ccc(F)cc1)N1CCCCN2[C@H](CO)[C@H](c3ccc(-c4ccccc4)cc3)[C@H]2C1	none (no result: IDH1 mut inh)
